Measured values published in ChEMBL document CHEMBL5724801, “EUbOPEN Chemogenomics Library - Multiplex” (2024).
Several values for one entry are separate records, joined by “and”; a condition that tells them apart may be missing. Identical values can stand only once.

Test system: HEK-293T
Assay: Multiplex assay against HEK293T
Type: toxicity, cell-based
Conditions: human
Procedure, shortened: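 On a CQ1 microscope at 37°C and 5% CO2, live cells were imaged after compound addition. They had been stained at seeding with Hoechst33342, BioTracker Green Microtubule Cytoskeleton Dye, MitoTracker Red and Annexin V Alexa Fluor 680. CellPathfinder machine-learning gating assigned cells to Hoechst high-intensity objects or normal cells, normal cells to healthy, pyknosed or fragmented nuclei, and pyknosed cells to mitotic or apoptotic. Tubulin, mitochondrial-mass and membrane-permeability phenotypes are per cents of healthy-nucleus cells.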

[1] = 12 h, 10 µM, compound concentration 10 uM
[2] = 24 h, 10 µM, compound concentration 10 uM
[3] = 48 h, 10 µM, compound concentration 10 uM
[4] = 12 h, 1 µM, compound concentration 1 uM
[5] = 24 h, 1 µM, compound concentration 1 uM
[6] = 48 h, 1 µM, compound concentration 1 uM

In the case of `CC(=O)O[C@H]1C(=O)[C@@]2(C)[C@H]([C@H](OC(=O)c3ccccc3)[C@]3(O)C[C@H](OC(=O)[C@H](O)[C@@H](NC(=O)c4ccccc4)c4ccccc4)C(C)=C1C3(C)C)[C@]1(OC(C)=O)CO[C@@H]1C[C@@H]2O` [PACLITAXEL], the “Population Apoptotic (%)” value [1] was 41% and 56%, the “Population Fragmented Nuclei (%)” value [1] was 7% and 5% and the “Population Healthy Nuclei (%)” value [1] was 74% and 64%. For the same compound, the “Population Hoechst High Intensity Objects (%)” value [1] was 16% and 14%, the “Population Membrane Permeable-Phenotype (%)” value [1] was 0% and the “Population Mitochondria Different-Phenotype (%)” value [1] was 79% and 84%. For the same compound, the “Population Mitotic Cells (%)” value [1] was 58% and 43%, the “Population Normal (%)” value [1] was 83% and 85% and the “Population Pyknosed Nuclei (%)” value [1] was 17% and 29%. The “Population Tubulin-Different-Phenotype (%)” value [1] was 11% and 16%, the “Population Apoptotic (%)” value [2] was 35% and 47% and the “Population Fragmented Nuclei (%)” value [2] was 10% and 8%. The “Population Healthy Nuclei (%)” value [2] was 70% and 73%, the “Population Hoechst High Intensity Objects (%)” value [2] was 16% and 15% and the “Population Membrane Permeable-Phenotype (%)” value [2] was 0%. The “Population Mitochondria Different-Phenotype (%)” value [2] was 72% and 82%, the “Population Mitotic Cells (%)” value [2] was 64% and 52% and the “Population Normal (%)” value [2] was 83% and 84%. For the same compound, the “Population Pyknosed Nuclei (%)” value [2] was 18% and 17%, the “Population Tubulin-Different-Phenotype (%)” value [2] was 8% and 16% and the “Population Apoptotic (%)” value [3] was 29% and 69%. For the same compound, the “Population Fragmented Nuclei (%)” value [3] was 15% and 10%, the “Population Healthy Nuclei (%)” value [3] was 68% and 70% and the “Population Hoechst High Intensity Objects (%)” value [3] was 11%. For the same compound, the “Population Membrane Permeable-Phenotype (%)” value [3] was 0%, the “Population Mitochondria Different-Phenotype (%)” value [3] was 64% and 70% and the “Population Mitotic Cells (%)” value [3] was 70% and 30%. For the same compound, the “Population Normal (%)” value [3] was 88%, the “Population Pyknosed Nuclei (%)” value [3] was 15% and 19% and the “Population Tubulin-Different-Phenotype (%)” value [3] was 2% and 11%.
`C[C@H](C[C@H](N)C(=O)O)C(=O)O` [2S,4R-4-METHYLGLUTAMATE] was tested, and the “Population Apoptotic (%)” value [4] was 6.61% and 13.76%, the “Population Fragmented Nuclei (%)” value [4] was 2.69% and 5.93% and the “Population Hoechst High Intensity Objects (%)” value [4] was 0.59% and 0.74%. For the same compound, the “Population Membrane Permeable-Phenotype (%)” value [4] was 0% and 5.56%, the “Population Mitochondria Different-Phenotype (%)” value [4] was 31.22% and 27.78% and the “Population Mitotic Cells (%)” value [4] was 93.39% and 86.24%. The “Population Normal (%)” value [4] was 99.41% and 99.26%, the “Population Pyknosed Nuclei (%)” value [4] was 36.12% and 80.74% and the “Total Cell Count” value [4] was 337 and 136. For the same compound, the “Population Apoptotic (%)” value [1] was 7.2% and 16.44%, the “Population Fragmented Nuclei (%)” value [1] was 3.38% and 3.49% and the “Population Hoechst High Intensity Objects (%)” value [1] was 0%. For the same compound, the “Population Membrane Permeable-Phenotype (%)” value [1] was 0%, the “Population Mitochondria Different-Phenotype (%)” value [1] was 31.06% and 20% and the “Population Mitotic Cells (%)” value [1] was 92.8% and 83.56%. The “Population Normal (%)” value [1] was 100%, the “Population Pyknosed Nuclei (%)” value [1] was 42.23% and 84.88% and the “Population Tubulin-Different-Phenotype (%)” value [1] was 3.73% and 10%. The “Total Cell Count” value [1] was 296 and 172, the “Population Apoptotic (%)” value [5] was 6.4% and 17.39% and the “Population Fragmented Nuclei (%)” value [5] was 1.63% and 2.47%. For the same compound, the “Population Healthy Nuclei (%)” value [5] was 75.77% and 26.54%, the “Population Hoechst High Intensity Objects (%)” value [5] was 0.36% and 0% and the “Population Membrane Permeable-Phenotype (%)” value [5] was 1.67% and 0%. For the same compound, the “Population Mitochondria Different-Phenotype (%)” value [5] was 13.13% and 13.95%, the “Population Mitotic Cells (%)” value [5] was 93.6% and 82.61% and the “Population Normal (%)” value [5] was 99.64% and 100%. For the same compound, the “Population Tubulin-Different-Phenotype (%)” value [5] was 10.5% and 2.33%, the “Population Apoptotic (%)” value [2] was 10.99% and 23.73% and the “Population Fragmented Nuclei (%)” value [2] was 1.21% and 2.99%. The “Population Healthy Nuclei (%)” value [2] was 80.4% and 38.31%, the “Population Hoechst High Intensity Objects (%)” value [2] was 0% and the “Population Membrane Permeable-Phenotype (%)” value [2] was 0.5% and 0%. The “Population Mitochondria Different-Phenotype (%)” value [2] was 14.57% and 6.49%, the “Population Mitotic Cells (%)” value [2] was 89.01% and 76.27% and the “Population Normal (%)” value [2] was 100%. The “Population Tubulin-Different-Phenotype (%)” value [2] was 7.29% and 2.6%, the “Total Cell Count” value [2] was 495 and 201 and the “Population Fragmented Nuclei (%)” value [6] was 3.3% and 2.56%. The “Population Healthy Nuclei (%)” value [6] was 86.59% and 58.46%, the “Population Hoechst High Intensity Objects (%)” value [6] was 0% and 2.5% and the “Population Membrane Permeable-Phenotype (%)” value [6] was 4.15% and 2.63%. For the same compound, the “Population Mitochondria Different-Phenotype (%)” value [6] was 11.93% and 28.95%, the “Population Mitotic Cells (%)” value [6] was 93.48% and 76.32% and the “Population Normal (%)” value [6] was 100% and 97.5%. For the same compound, the “Population Apoptotic (%)” value [3] was 11.21% and 22.54%, the “Population Fragmented Nuclei (%)” value [3] was 1.13% and 2.5% and the “Population Healthy Nuclei (%)” value [3] was 90.25% and 75.31%. For the same compound, the “Population Hoechst High Intensity Objects (%)” value [3] was 0% and 0.93%, the “Population Membrane Permeable-Phenotype (%)” value [3] was 3.93% and 1.24% and the “Population Mitochondria Different-Phenotype (%)” value [3] was 12.14% and 16.6%. The “Population Mitotic Cells (%)” value [3] was 88.79% and 77.46%, the “Population Normal (%)” value [3] was 100% and 99.07% and the “Population Pyknosed Nuclei (%)” value [3] was 8.62% and 22.19%.
For `CC(=O)Nc1cccc2c1c(Sc1ccc(Cl)cc1)c(C)n2CC(=O)O` [AZD1981], the “Population Apoptotic (%)” value [4] was 37% and 60%, the “Population Fragmented Nuclei (%)” value [4] was 6% and 5% and the “Population Healthy Nuclei (%)” value [4] was 81% and 80%. The “Population Hoechst High Intensity Objects (%)” value [4] was 6% and 8%, the “Population Membrane Permeable-Phenotype (%)” value [4] was 0% and the “Population Mitochondria Different-Phenotype (%)” value [4] was 46% and 57%. For the same compound, the “Population Mitotic Cells (%)” value [4] was 62% and 40%, the “Population Normal (%)” value [4] was 93% and 91% and the “Population Pyknosed Nuclei (%)” value [4] was 11% and 13%. For the same compound, the “Population Tubulin-Different-Phenotype (%)” value [4] was 28% and 18%, the “Total Cell Count” value [4] was 405 and 314 and the “Population Apoptotic (%)” value [1] was 38% and 60%. For the same compound, the “Population Fragmented Nuclei (%)” value [1] was 8% and 6%, the “Population Healthy Nuclei (%)” value [1] was 78% and 77% and the “Population Hoechst High Intensity Objects (%)” value [1] was 7% and 15%. For the same compound, the “Population Membrane Permeable-Phenotype (%)” value [1] was 0%, the “Population Mitochondria Different-Phenotype (%)” value [1] was 44% and 60% and the “Population Mitotic Cells (%)” value [1] was 61% and 39%. For the same compound, the “Population Normal (%)” value [1] was 92% and 84%, the “Population Pyknosed Nuclei (%)” value [1] was 12% and 15% and the “Population Tubulin-Different-Phenotype (%)” value [1] was 29% and 26%. The “Total Cell Count” value [1] was 403 and 318, the “Population Apoptotic (%)” value [5] was 20% and 54% and the “Population Fragmented Nuclei (%)” value [5] was 9% and 7%. The “Population Healthy Nuclei (%)” value [5] was 80%, the “Population Hoechst High Intensity Objects (%)” value [5] was 2% and 9% and the “Population Membrane Permeable-Phenotype (%)” value [5] was 0%. For the same compound, the “Population Mitochondria Different-Phenotype (%)” value [5] was 33% and 42%, the “Population Mitotic Cells (%)” value [5] was 79% and 45% and the “Population Normal (%)” value [5] was 97% and 90%. The “Population Pyknosed Nuclei (%)” value [5] was 9% and 11%, the “Population Tubulin-Different-Phenotype (%)” value [5] was 23% and 16% and the “Total Cell Count” value [5] was 568 and 398. For the same compound, the “Population Apoptotic (%)” value [2] was 40% and 59%, the “Population Fragmented Nuclei (%)” value [2] was 7% and 8% and the “Population Healthy Nuclei (%)” value [2] was 79% and 81%. The “Population Hoechst High Intensity Objects (%)” value [2] was 4% and 12%, the “Population Membrane Permeable-Phenotype (%)” value [2] was 0% and the “Population Mitochondria Different-Phenotype (%)” value [2] was 28% and 45%. The “Population Mitotic Cells (%)” value [2] was 59% and 40%, the “Population Normal (%)” value [2] was 95% and 87% and the “Population Pyknosed Nuclei (%)” value [2] was 13% and 9%. The “Population Tubulin-Different-Phenotype (%)” value [2] was 25% and 19%, the “Total Cell Count” value [2] was 526 and 387 and the “Population Apoptotic (%)” value [6] was 21% and 38%. For the same compound, the “Population Fragmented Nuclei (%)” value [6] was 15% and 13%, the “Population Healthy Nuclei (%)” value [6] was 78% and 79% and the “Population Hoechst High Intensity Objects (%)” value [6] was 1% and 3%. For the same compound, the “Population Membrane Permeable-Phenotype (%)” value [6] was 1%, the “Population Mitochondria Different-Phenotype (%)” value [6] was 18% and 20% and the “Population Mitotic Cells (%)” value [6] was 78% and 61%. For the same compound, the “Population Normal (%)” value [6] was 98% and 96%, the “Population Pyknosed Nuclei (%)” value [6] was 6% and the “Population Tubulin-Different-Phenotype (%)” value [6] was 10% and 12%. For the same compound, the “Total Cell Count” value [6] was 908 and 570, the “Population Apoptotic (%)” value [3] was 37% and 33% and the “Population Fragmented Nuclei (%)” value [3] was 14% and 16%. The “Population Healthy Nuclei (%)” value [3] was 78%, the “Population Hoechst High Intensity Objects (%)” value [3] was 2% and 4% and the “Population Membrane Permeable-Phenotype (%)” value [3] was 0%. For the same compound, the “Population Mitochondria Different-Phenotype (%)” value [3] was 18% and 26%, the “Population Mitotic Cells (%)” value [3] was 62% and 66% and the “Population Normal (%)” value [3] was 97% and 95%. For the same compound, the “Population Pyknosed Nuclei (%)” value [3] was 7% and 5%, the “Population Tubulin-Different-Phenotype (%)” value [3] was 11% and the “Total Cell Count” value [3] was 751 and 556.
